Tests used:
[1] = target: T1, MAO-B (amine oxidase [flavin-containing] B) (Homo sapiens, UniProt P27338); test: Inhibition of human MAO-B at 10 uM relative to control
T1 sequence (P27338 whole entry): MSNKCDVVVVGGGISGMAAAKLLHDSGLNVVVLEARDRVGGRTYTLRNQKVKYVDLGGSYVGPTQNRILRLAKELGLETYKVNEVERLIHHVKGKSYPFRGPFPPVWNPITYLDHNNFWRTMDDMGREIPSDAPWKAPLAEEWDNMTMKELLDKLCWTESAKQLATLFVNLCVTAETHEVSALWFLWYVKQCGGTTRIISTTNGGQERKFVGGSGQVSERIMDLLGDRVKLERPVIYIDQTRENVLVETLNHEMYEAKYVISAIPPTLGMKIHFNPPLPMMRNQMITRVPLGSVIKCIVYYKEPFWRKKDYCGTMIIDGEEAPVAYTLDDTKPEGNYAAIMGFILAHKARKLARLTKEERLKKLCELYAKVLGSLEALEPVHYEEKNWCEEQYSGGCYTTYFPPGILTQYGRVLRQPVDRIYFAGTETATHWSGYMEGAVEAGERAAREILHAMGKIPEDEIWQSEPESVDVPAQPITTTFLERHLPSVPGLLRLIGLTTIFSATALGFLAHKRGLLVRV
Procedure, shortened: (§1)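 Human MAO-A and MAO-B inhibition, screened first at a test concentration of 10 µM.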

[2] = target: T2, Amine oxidase [flavin-containing] B (Homo sapiens, UniProt P27338); test: Inhibition of human MAO-B
T2 sequence (P27338 whole entry): T1 sequence (P27338 whole entry)

[3] = target: T3, Amine oxidase [flavin-containing] A (Homo sapiens, UniProt P21397); test: Inhibition of human MAO-A; procedure, shortened: as §1
T3 sequence (P21397 whole entry): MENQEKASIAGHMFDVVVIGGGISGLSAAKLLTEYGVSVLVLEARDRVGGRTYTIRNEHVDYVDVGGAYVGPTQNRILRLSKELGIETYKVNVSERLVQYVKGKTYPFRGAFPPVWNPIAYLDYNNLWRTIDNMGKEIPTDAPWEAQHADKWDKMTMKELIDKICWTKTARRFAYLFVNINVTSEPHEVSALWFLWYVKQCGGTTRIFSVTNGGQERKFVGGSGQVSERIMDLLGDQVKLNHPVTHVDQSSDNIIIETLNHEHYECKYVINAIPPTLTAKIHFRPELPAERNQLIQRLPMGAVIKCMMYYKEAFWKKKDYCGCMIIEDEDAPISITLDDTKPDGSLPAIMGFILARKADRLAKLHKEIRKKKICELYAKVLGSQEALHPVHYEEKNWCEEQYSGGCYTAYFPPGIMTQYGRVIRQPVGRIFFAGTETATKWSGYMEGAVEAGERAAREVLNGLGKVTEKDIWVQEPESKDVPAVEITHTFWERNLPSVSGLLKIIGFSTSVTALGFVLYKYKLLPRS

[4] = target: T4, MAO-A (amine oxidase [flavin-containing] A) (Homo sapiens, UniProt P21397); test: Inhibition of human MAO-A at 10 uM relative to control; procedure, shortened: as §1
T4 sequence (P21397 whole entry): T3 sequence (P21397 whole entry)

[5] = target: T5, Adenosine receptor A3 (Homo sapiens) (UniProt P0DMS8); test: Displacement of [3H]PSB-11 from human adenosine A3 receptor expressed in CHO cells relative to control; format: cell-based; set-up: concentration or dose not given beside the values; settings: concentration not given here
T5 sequence (whole entry): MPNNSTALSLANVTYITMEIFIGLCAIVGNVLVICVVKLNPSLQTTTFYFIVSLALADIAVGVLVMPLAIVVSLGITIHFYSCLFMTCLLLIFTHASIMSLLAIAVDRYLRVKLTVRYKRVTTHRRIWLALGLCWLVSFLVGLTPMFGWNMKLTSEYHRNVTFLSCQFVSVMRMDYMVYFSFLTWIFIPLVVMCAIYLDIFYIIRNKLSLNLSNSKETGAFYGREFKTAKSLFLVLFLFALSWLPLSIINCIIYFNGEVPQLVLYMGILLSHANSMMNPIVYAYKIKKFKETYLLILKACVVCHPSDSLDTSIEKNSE

Adenosine receptor A3 = target: T6, Adenosine receptor A3 (Homo sapiens, UniProt P0DMS8); test: Displacement of [3H]PSB-11 from human adenosine A3 receptor expressed in CHO cells; format: cell-based
T6 sequence (P0DMS8 whole entry): T5 sequence (whole entry)

[6] = target: Adenosine receptor A2a (Rattus norvegicus) (UniProt P30543); test: Displacement of [3H]MSX-2 from adenosine A2A receptor in rat brain striatum relative to control; format: tissue-based; set-up: concentration or dose not given beside the values; settings: concentration not given here
Chain of Adenosine receptor A2a (Rattus norvegicus) (P30543 whole entry): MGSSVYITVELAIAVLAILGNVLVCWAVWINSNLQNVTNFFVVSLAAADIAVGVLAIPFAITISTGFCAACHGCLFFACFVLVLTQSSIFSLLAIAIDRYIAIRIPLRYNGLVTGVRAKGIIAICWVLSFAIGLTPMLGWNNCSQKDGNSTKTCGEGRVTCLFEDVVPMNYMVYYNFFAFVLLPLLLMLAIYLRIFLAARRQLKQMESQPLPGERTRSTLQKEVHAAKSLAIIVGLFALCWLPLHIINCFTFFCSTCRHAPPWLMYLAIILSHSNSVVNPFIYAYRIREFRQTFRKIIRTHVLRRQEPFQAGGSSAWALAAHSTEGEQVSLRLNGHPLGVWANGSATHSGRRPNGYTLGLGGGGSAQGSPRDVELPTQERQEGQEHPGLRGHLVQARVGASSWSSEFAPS
Procedure, shortened: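 Radioligand binding to rat A2A receptors in rat brain striatal membrane preparations, reported as % inhibition of radioligand binding at the indicated concentration.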

Adenosine receptor A2a [7] = target: Adenosine receptor A2a (Rattus norvegicus, UniProt P30543); test: Displacement of [3H]MSX-2 from adenosine A2A receptor in rat brain striatum; format: tissue-based
Chain of Adenosine receptor A2a (Rattus norvegicus, UniProt P30543) (P30543 whole entry): as above

Adenosine receptor A2b = target: T7, Adenosine receptor A2b (Homo sapiens, UniProt P29275); test: Displacement of [3H]PSB-603 from human adenosine A2B receptor
T7 sequence (P29275 whole entry): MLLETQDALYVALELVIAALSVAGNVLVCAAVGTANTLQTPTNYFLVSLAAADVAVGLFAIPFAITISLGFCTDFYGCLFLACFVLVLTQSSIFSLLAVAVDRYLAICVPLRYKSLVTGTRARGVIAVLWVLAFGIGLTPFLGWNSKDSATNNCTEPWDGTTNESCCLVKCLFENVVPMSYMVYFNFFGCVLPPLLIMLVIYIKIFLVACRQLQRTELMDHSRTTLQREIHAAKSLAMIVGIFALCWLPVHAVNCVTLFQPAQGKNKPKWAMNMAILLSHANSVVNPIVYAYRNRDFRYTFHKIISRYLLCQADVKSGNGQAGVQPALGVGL

Adenosine receptor A1 [8] = target: T8, Adenosine receptor A1 (Rattus norvegicus, UniProt P25099); test: Displacement of [3H]CCPA from adenosine A1 receptor in rat brain cortex; format: tissue-based
T8 sequence (P25099 whole entry): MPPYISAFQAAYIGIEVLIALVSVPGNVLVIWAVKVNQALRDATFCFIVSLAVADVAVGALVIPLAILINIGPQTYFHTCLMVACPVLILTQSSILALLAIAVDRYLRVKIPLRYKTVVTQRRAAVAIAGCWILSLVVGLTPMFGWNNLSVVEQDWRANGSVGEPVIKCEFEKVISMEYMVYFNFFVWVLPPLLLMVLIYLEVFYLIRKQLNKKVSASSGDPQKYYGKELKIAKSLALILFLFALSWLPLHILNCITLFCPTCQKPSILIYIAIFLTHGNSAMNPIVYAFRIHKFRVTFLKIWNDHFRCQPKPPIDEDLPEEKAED
Procedure, shortened: (§2)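 Radioligand binding to rat A1 receptors in rat brain cortical membrane preparations. Values are given as Ki, or as % inhibition of radioligand binding at the indicated concentration.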

[9] = target: T9, Adenosine receptor A1 (Rattus norvegicus) (UniProt P25099); test: Displacement of [3H]CCPA from adenosine A1 receptor in rat brain cortex relative to control; format: tissue-based; set-up: concentration or dose not given beside the values; settings: concentration not given here; procedure, shortened: as §2
T9 sequence (whole entry): T8 sequence (P25099 whole entry)

Adenosine receptor A1 [10] = target: T10, Adenosine receptor A1 (Homo sapiens, UniProt P30542); test: Displacement of [3H]CCPA from human adenosine A1 receptor expressed in CHO cells; format: cell-based
T10 sequence (P30542 whole entry): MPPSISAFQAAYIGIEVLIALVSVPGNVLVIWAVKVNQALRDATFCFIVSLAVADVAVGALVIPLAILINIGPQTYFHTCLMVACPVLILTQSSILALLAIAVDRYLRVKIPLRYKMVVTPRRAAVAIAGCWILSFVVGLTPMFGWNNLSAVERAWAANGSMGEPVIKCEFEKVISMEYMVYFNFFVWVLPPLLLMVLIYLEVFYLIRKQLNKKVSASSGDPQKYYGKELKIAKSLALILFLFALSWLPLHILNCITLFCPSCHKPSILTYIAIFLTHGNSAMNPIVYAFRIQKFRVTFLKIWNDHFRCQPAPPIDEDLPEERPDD
Procedure, shortened: (§3)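 Radioligand binding to human receptors recombinantly expressed in Chinese hamster ovary (CHO) cells. Results are Ki, or % inhibition of radioligand binding at the indicated concentration.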

Adenosine receptor A2a [11] = target: Adenosine receptor A2a (Homo sapiens, UniProt P29274); test: Displacement of [3H]MSX-2 from human adenosine A2A receptor expressed in CHO cells; format: cell-based; procedure, shortened: as §3
Chain of Adenosine receptor A2a (Homo sapiens, UniProt P29274) (P29274 whole entry): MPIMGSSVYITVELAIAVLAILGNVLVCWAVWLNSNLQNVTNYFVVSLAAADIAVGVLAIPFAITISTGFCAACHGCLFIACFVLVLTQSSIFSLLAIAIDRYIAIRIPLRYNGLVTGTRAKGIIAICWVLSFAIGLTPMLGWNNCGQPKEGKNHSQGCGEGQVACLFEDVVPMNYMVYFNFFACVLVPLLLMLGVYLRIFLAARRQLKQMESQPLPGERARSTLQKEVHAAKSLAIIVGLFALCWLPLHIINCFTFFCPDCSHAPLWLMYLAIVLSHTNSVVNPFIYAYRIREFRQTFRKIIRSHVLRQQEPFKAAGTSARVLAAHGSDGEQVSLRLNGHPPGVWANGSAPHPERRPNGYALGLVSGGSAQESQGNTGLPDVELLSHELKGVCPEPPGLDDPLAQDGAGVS

[12] = target: T11, Adenosine receptor A2b (Homo sapiens) (UniProt P29275); test: Displacement of [3H]PSB-603 from human adenosine A2B receptor relative to control; set-up: concentration or dose not given beside the values; settings: concentration not given here
T11 sequence (whole entry): T7 sequence (P29275 whole entry)

Row | SMILES | inhibition at 10 µM [1] [%] | IC50 [2] [nM] | IC50 [3] [nM] | inhibition at 10 µM [4] [%] | inhibition [5] [%] | Ki (Adenosine receptor A3) [nM] | inhibition [6] [%] | Ki (Adenosine receptor A2a [7]) [nM] | Ki (Adenosine receptor A2b) [nM] | Ki (Adenosine receptor A1 [8]) [nM] | inhibition [9] [%] | Ki (Adenosine receptor A1 [10]) [nM] | Ki (Adenosine receptor A2a [11]) [nM] | inhibition [12] [%]
1 | Cn1c(=O)c2c(nc3n2CCCN3CC(=O)N2CCN(c3ccccc3)CC2)n(C)c1=O | 40 | 10000 | > 10000 | 1 | 32 | > 10000 | 40 | > 10000 | > 1000 | > 1500 | 3 | – | – | –
2 | C#CCn1c(=O)c2c(nc3n2CCCN3Cc2cccs2)n(C)c1=O | 51 | 10000 | > 10000 | 0 | 30 | > 10000 | – | 259 | 1740 | 114 | – | 410 | 626 | –
3 | C#CCn1c(=O)c2c(nc3n2CCCN3C2CCN(Cc3ccccc3)CC2)n(C)c1=O | 22 | > 10000 | – | – | 3 | > 1000 | – | 2470 | > 1000 | > 10000 | 32 | – | 628 | -2
4 | Cn1c(=O)c2c(nc3n2CCCN3Cc2cc(Cl)cc(Cl)c2)n(C)c1=O | – | 193 | > 10000 | 1 | 14 | > 10000 | – | 1640 | > 1000 | 165 | – | 1700 | 3780 | 4
5 | Cn1c(=O)c2c(nc3n2CCCN3c2cc(Cl)cc(Cl)c2)n(C)c1=O | 58 | > 10000 | – | – | 21 | > 10000 | – | 5540 | > 1000 | > 10000 | 21 | – | 4610 | 11
6 | CCn1c(=O)c2c(nc3n2CCCN3CCN2CCCCC2)n(CC)c1=O | 34 | > 10000 | – | – | 13 | > 1000 | 44 | > 10000 | > 300 | 1070 | – | – | – | 2
7 | C#CCn1c(=O)c2c(nc3n2CCCN3Cc2cccc(OC)c2)n(C)c1=O | 51 | 10000 | > 10000 | 5 | – | – | – | 696 | – | 227 | – | 1330 | 322 | 8

Results, then the molecule that gave them:

Row | inhibition at 10 µM [1] [%] | IC50 [2] [nM] | IC50 [3] [nM] | inhibition at 10 µM [4] [%] | inhibition [5] [%] | Ki (Adenosine receptor A3) [nM] | inhibition [6] [%] | Ki (Adenosine receptor A2a [7]) [nM] | Ki (Adenosine receptor A2b) [nM] | Ki (Adenosine receptor A1 [8]) [nM] | inhibition [9] [%] | Ki (Adenosine receptor A1 [10]) [nM] | Ki (Adenosine receptor A2a [11]) [nM] | inhibition [12] [%] | SMILES
8 | 30 | > 10000 | – | – | 15 | > 10000 | 41 | > 10000 | > 1000 | > 1500 | 0 | – | – | -8 | COc1ccc(CN2CCN(C(=O)CN3CCCn4c3nc3c4c(=O)n(C)c(=O)n3C)CC2)cc1
9 | 46 | 10000 | – | – | – | 2450 | 27 | > 10000 | > 1000 | > 1500 | 18 | – | – | 6 | CCCn1c(=O)c2c(nc3n2CCCN3CC(=O)N2CCN(c3ccccc3)CC2)n(CCC)c1=O
10 | – | 3600 | > 10000 | 1 | 23 | > 1000 | 40 | > 10000 | > 1000 | > 1500 | 8 | – | – | -4 | CCCn1c(=O)c2c(nc3n2CCCN3CCC(=O)N2CCN(Cc3ccc(Cl)cc3)CC2)n(CCC)c1=O
11 | 30 | > 10000 | – | – | – | 1600 | 33 | > 10000 | > 1000 | > 1500 | 18 | – | – | 4 | CCCn1c(=O)c2c(nc3n2CCCN3CC(=O)N2CCN(Cc3ccc(OC)cc3)CC2)n(CCC)c1=O
12 | 52 | 10000 | > 10000 | -2 | – | 762 | 36 | > 10000 | > 1000 | > 1500 | 19 | – | – | 7 | CCCn1c(=O)c2c(nc3n2CCCN3CC(=O)N2CCN(c3ccc(Cl)cc3)CC2)n(CCC)c1=O
13 | 30 | > 10000 | – | – | 21 | > 1000 | 14 | > 10000 | > 1000 | > 1500 | 5 | – | – | -5 | CCCn1c(=O)c2c(nc3n2CCCN3CCC(=O)N2CCN(c3ccccc3)CC2)n(CCC)c1=O
14 | – | 3480 | > 10000 | 6 | 36 | > 10000 | 27 | > 10000 | > 1000 | > 1500 | 2 | – | – | 2 | Cn1c(=O)c2c(nc3n2CCCN3CC(=O)N2CCN(Cc3ccc(C(F)(F)F)cc3)CC2)n(C)c1=O
15 | – | 4760 | > 10000 | 2 | – | 6320 | – | 624 | > 1000 | > 10000 | 20 | – | 2530 | 29 | CCn1c(=O)c2c(nc3n2CCCN3CCc2ccc(OC)cc2)n(CC)c1=O
